# Assays:
# Rattus norvegicus [1] = assay: Anabolic activity in ORX rat model assessed as levator ani muscle weight at 30 mg/kg, po administered 4 days relative to sham-treated control; assay type: functional
# Outline: (§1)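 Young (immature) rats castrated, left untreated one week, then dosed daily for four days (test agents orally; testosterone propionate subcutaneously). Untreated ORX and sham-operated rats as controls. Levator ani (anabolic) and ventral prostate (androgenic) weights normalised to body weight; activity % = (W/BW treated − W/BW ORX)/(W/BW sham − W/BW ORX) × 100; A50 = dose giving 50% activity.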
# Rattus norvegicus [2] = assay: Androgenic activity in ORX rat model assessed as ventral prostate weight at 30 mg/kg, po administered 4 days relative to sham-treated control; assay type: functional, Prostate gland; outline: as §1
# Rattus norvegicus [3] = assay: Anabolic activity in ORX rat model assessed as levator ani muscle weight at 10 mg/kg, po administered 4 days relative to sham-treated control; assay type: functional; outline: as §1
# Rattus norvegicus [4] = assay: Androgenic activity in ORX rat model assessed as ventral prostate weight at 10 mg/kg, po administered 4 days relative to sham-treated control; assay type: functional, Prostate gland; outline: as §1
# Rattus norvegicus [5] = assay: Anabolic activity in sc dosed ORX rat model assessed as dose required to induce 50% effect on levator ani muscle weight administered 4 days; assay type: functional; outline: as §1
# Rattus norvegicus [6] = assay: Anabolic activity in ORX rat model assessed as levator ani muscle weight at 1 mg/kg, sc administered 4 days relative to sham-treated control; assay type: functional; conditions: route subcutaneous; outline: as §1
# Rattus norvegicus [7] = assay: Anabolic activity in sc dosed ORX rat model assessed as maximum effect on levator ani muscle weight administered 4 days relative to sham-treated control; assay type: functional; outline: as §1
# Rattus norvegicus [8] = assay: Androgenic activity in sc dosed ORX rat model assessed as maximum effect on ventral prostate weight administered 4 days relative to sham-treated control; assay type: functional, Prostate gland; outline: as §1
# Rattus norvegicus [9] = assay: Androgenic activity in sc dosed ORX rat model assessed as dose required to induce 50% effect on ventral prostate weight administered 4 days; assay type: functional, Prostate gland; outline: as §1
# Rattus norvegicus [10] = assay: Androgenic activity in ORX rat model assessed as ventral prostate weight at 1 mg/kg, sc administered 4 days relative to sham-treated control; assay type: functional, Prostate gland; conditions: route subcutaneous; outline: as §1
SMILES,Activity (Rattus norvegicus [1]) [%],Activity (Rattus norvegicus [2]) [%],other results
Cc1c(N2C(=O)N(C)C(C)(c3ccc(O)cc3)C2=O)ccc(C#N)c1Cl (racemic),82,12,–
CN1C(=O)N(c2ccc(Cl)c(Cl)c2)C(=O)C1(C)c1ccc(O)cc1 (racemic),12,0,–
COc1cc(N2C(=O)N(C)[C@](C)(c3ccc(O)cc3)C2=O)ccc1C#N,–,–,Activity (Rattus norvegicus [3]): 132%; Activity (Rattus norvegicus [4]): 30%
C#CCN1C(=O)N(c2ccc(C#N)c(C(F)(F)F)c2)C(=O)C1(C)c1ccc(O)cc1 (racemic),95,19,–
CN1C(=S)N(c2ccc(C#N)c(C(F)(F)F)c2)C(=O)C1(C)c1ccc(O)cc1 (racemic),12,4,–
CCC(=O)O[C@H]1CC[C@H]2[C@@H]3CCC4=CC(=O)CC[C@]4(C)[C@H]3CC[C@]12C [TESTOSTERONE PROPIONATE],–,–,Activity (Rattus norvegicus [5]): 0.3 mg/kg; Activity (Rattus norvegicus [6]): 99%; Activity (Rattus norvegicus [7]): 130%; Activity (Rattus norvegicus [8]): 130%; Activity (Rattus norvegicus [9]): 0.2 mg/kg; Activity (Rattus norvegicus [10]): 73%
